The source made the active and inactive calls.
Experiments:
[1] = Cytotoxicity against human HeLa cells assessed as reduction in cell viability by XTT assay; assay type: cell-based; settings: read-out: MCC50
Outline: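 HeLa cells grown in DMEM with 10% FBS, penicillin and streptomycin at 37 °C, 5% CO2; 30 000 cells/well. XTT viability read at 450 and 650 nm. MCC50 (50% lysis) came from viability-versus-concentration curves. Two experiments, each in triplicate.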

[2] = target: T1, Flavodoxin (Helicobacter pylori (strain ATCC 700392 / 26695) (Campylobacter pylori)) (UniProt O25776); test: Inhibition of flavodoxin in Helicobacter pylori SS1 assessed as reduction in bacterial growth measured after 48 hrs by resazurin staining-based microdilution method
T1 sequence (whole entry): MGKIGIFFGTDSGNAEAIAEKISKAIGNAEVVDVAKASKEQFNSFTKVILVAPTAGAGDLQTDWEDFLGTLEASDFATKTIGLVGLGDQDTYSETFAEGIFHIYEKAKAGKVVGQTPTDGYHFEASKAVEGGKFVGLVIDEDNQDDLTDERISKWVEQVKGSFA
Outline: (§1)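 Broth microdilution in brain heart infusion with 4% FBS. Inoculum diluted to OD600 0.01. Two-fold dilutions from a DMSO stock cover 64–0.031 μg/mL, with DMSO ≤1% v/v. Incubated 48 h at 37 °C under microaerophilic conditions. MIC is the lowest concentration giving complete growth inhibition, read by resazurin colour change and confirmed by spotting on blood agar. Run twice in triplicate.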

[3] = target: T1, Flavodoxin (Helicobacter pylori (strain ATCC 700392 / 26695) (Campylobacter pylori)); test: Inhibition of flavodoxin in Mnz-resistant Helicobacter pylori NCTC 11637 ATCC 43504 assessed as reduction in bacterial growth measured after 48 hrs by resazurin staining-based microdilution method; settings: Helicobacter pylori NCTC 11637 = CCUG 17874 = ATCC 43504; outline: as §1
[4] = target: T1, Flavodoxin (Helicobacter pylori (strain ATCC 700392 / 26695) (Campylobacter pylori)); test: Inhibition of flavodoxin in Helicobacter pylori ATCC 700392 26695 assessed as reduction in bacterial growth measured after 48 hrs by resazurin staining-based microdilution method; settings: Helicobacter pylori 26695; outline: as §1
[5] = Therapeutic index, ratio of MCC50 for human HeLa cells to MIC for inhibition of flavodoxin in Helicobacter pylori SS1 assessed as reduction in bacterial growth; assay type: toxicity; settings: HeLa cells versus Helicobacter pylori SS1, read-out: TI
Outline: (§2)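 TI is MCC50/MIC. For MCC50, HeLa cells (30 000/well, DMEM with 10% FBS) were exposed to compound at 25–1000 μM final. Viability by XTT at 450/650 nm; MCC50 is the concentration giving 50% lysis from viability curves. Run twice in triplicate.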

[6] = Therapeutic index, ratio of MCC50 for human HeLa cells to MIC for inhibition of flavodoxin in Mnz-resistant Helicobacter pylori NCTC 11637 ATCC 43504 assessed as reduction in bacterial growth; assay type: toxicity; settings: read-out: TI; outline: as §2
[7] = Therapeutic index, ratio of MCC50 for human HeLa cells to MIC for inhibition of flavodoxin in Helicobacter pylori ATCC 700392 26695 assessed as reduction in bacterial growth; assay type: toxicity; settings: HeLa cells versus Helicobacter pylori ATCC 700392 26695, read-out: TI; outline: as §2
[8] = Toxicity in specific-pathogen-free C57BL/6J mouse assessed as histopathological changes in liver at 10 to 40 mg/100g, po administered daily via gavage for 8 days hematoxylin-eosin staining based assay; assay type: organism-based; settings: in vivo, 192 h
Outline: (§3)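 Controls received olive oil with 5% DMSO. Blood by cardiac puncture was analysed for biochemistry on an automatic analyser. Heart, stomach, liver, lung and kidney sections were H&E-stained for histopathology.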

[9] = Toxicity in specific-pathogen-free C57BL/6J mouse assessed as histopathological changes in heart at 10 to 40 mg/100g, po administered daily via gavage for 8 days hematoxylin-eosin staining based assay; assay type: organism-based; settings: in vivo, 192 h; outline: as §3
[10] = Toxicity in specific-pathogen-free C57BL/6J mouse assessed as histopathological changes in lung at 10 to 40 mg/100g, po administered daily via gavage for 8 days hematoxylin-eosin staining based assay; assay type: organism-based; settings: in vivo, 192 h; outline: as §3
[11] = Toxicity in specific-pathogen-free C57BL/6J mouse assessed as histopathological changes in kidney at 10 to 40 mg/100g, po administered daily via gavage for 8 days hematoxylin-eosin staining based assay; assay type: organism-based; settings: in vivo, 192 h; outline: as §3
[12] = Toxicity in specific-pathogen-free C57BL/6J mouse assessed as change in biochemical parameters at 10 to 40 mg/100g, po administered daily via gavage for 8 days; assay type: organism-based; settings: in vivo, 192 h; outline: as §3
[13] = Toxicity in specific-pathogen-free C57BL/6J mouse assessed as histopathological changes in stomach by measuring inflammation at 20 to 40 mg/100g, po […] hematoxylin-eosin staining based assay; assay type: organism-based; settings: in vivo, 192 h
[14] = Toxicity in specific-pathogen-free C57BL/6J mouse assessed as histopathological changes in stomach by measuring hyperplasia at 20 to 40 mg/100g, […] hematoxylin-eosin staining based assay; assay type: organism-based; settings: in vivo, po, 192 h
[15] = Toxicity in specific-pathogen-free C57BL/6J mouse assessed as histopathological changes in stomach by measuring necrosis of epithelium at 20 to 40 mg/100g, po […] hematoxylin-eosin staining based assay; assay type: organism-based; settings: in vivo, 192 h
[16] = Toxicity in specific-pathogen-free C57BL/6J mouse assessed as hair loss at 40 mg/100g, po administered daily via gavage for 8 days; assay type: organism-based; settings: in vivo, 192 h
[17] = Toxicity in specific-pathogen-free C57BL/6J mouse assessed as weight loss at 40 mg/100g, po administered daily via gavage for 8 days; assay type: organism-based; settings: in vivo, 192 h
[18] = Toxicity in NMRI mouse infected with Helicobacter pylori SS1 assessed as change in body weight at 0.1 to 10 mg/100g, po administered daily via gavage for 8 days starting from 1 week post-infection; assay type: organism-based; settings: in vivo
[19] = Toxicity in NMRI mouse infected with Helicobacter pylori SS1 assessed as change in appetite at 0.1 to 10 mg/100g, po administered daily via gavage for 8 days starting from 1 week post-infection; assay type: organism-based; settings: in vivo
[20] = Toxicity in NMRI mouse assessed as change in body weight at 0.1 to 10 mg/100g, po administered daily via gavage for 8 days; assay type: organism-based; settings: in vivo, 192 h
Helicobacter pylori = test: Antibacterial activity against Helicobacter pylori SS1 infected in NMRI mouse assessed as reduction in gastric colonization at 1 mg/100g, po administered daily via gavage for 8 days starting from 1 week post-infection and measured 8 days post-last dose; assay type: functional, organism-based
Outline: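 Female 6-week-old SPF NMRI mice, 7 per condition, infected orogastrically on days 1 and 3 with 100 μL Hp SS1 (5 × 10^8 CFU/mL). From day 8, compound given daily by oral gavage for 8 days in 100 μL of 5–10% DMSO/95–90% olive oil. Sacrificed day 24; stomach homogenate CFU/g counted after 5 days microaerophilic culture at 37 °C. Infected vehicle-treated controls; Mann-Whitney U and unpaired t tests, p ≤ 0.05.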

[21] = target: T1, Flavodoxin (Helicobacter pylori (strain ATCC 700392 / 26695) (Campylobacter pylori)); test: Binding affinity to Helicobacter pylori flavodoxin by thermal upshift assay
[22] = target: T1, Flavodoxin (Helicobacter pylori (strain ATCC 700392 / 26695) (Campylobacter pylori)); test: Binding affinity to Helicobacter pylori flavodoxin by isothermal titration calorimetric method
Escherichia coli = test: Effect on growth of Escherichia coli DH5[alpha] after 48 hrs by resazurin-dye based microdilution assay; assay type: organism-based
Staphylococcus aureus = test: Effect on growth of Staphylococcus aureus ATCC 1228 after 48 hrs by resazurin-dye based microdilution assay; assay type: organism-based

O=[N+]([O-])/C=C/c1c(F)cc(Cl)cc1F
16: selectivity ratio [5] | selectivity ratio [6] | selectivity ratio [7]
Toxic: Activity [13] | Activity [14] | Activity [15] | Activity [16]
active: Activity (Helicobacter pylori) | Activity [21] | Activity [22]
> 20%: Activity [17]
36 µM: CC50 [1]
Non-Toxic: Activity [8] | Activity [9] | Activity [10] | Activity [11] | Activity [12] | Activity [18] | Activity [19] | Activity [20] | Activity (Escherichia coli) | Activity (Staphylococcus aureus)
2.3 µM: MIC [2] | MIC [3] | MIC [4]
